Measurements from publication PMC10108379 (RSC Advances, 2023).

Legend:
[1] = Pharmacokinetics in rat plasma after oral administration of AR and SAR extracts; assay type: in vivo, Sprague-Dawley (SD) rats
[2] = system: HepG-2 cells; settings: previous PD experiments of the group; cited from earlier work
[3] = Stability of the three components in rat plasma; assay type: in vitro ADME; settings: for Stability, RE: n = 6
Outline: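 Blank rat plasma spiked with each analyte at low, medium and high QC levels, then subjected to repeated freeze–thaw cycles. Samples were thawed to room temperature and precipitated with cold methanol containing puerarin as internal standard, then vortexed 3 min and centrifuged at 12 000 rpm for 15 min. Analysis was by UPLC-MS/MS on an HSS T3 column at 30 °C (0.1% formic acid water/acetonitrile gradient). Acceptance limit: within 15%.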

[4] = rat plasma, oral AR extract 5 mL kg^−1, n = 6
[5] = freeze–thaw cycles, high QC (200 / 300 / 250 μg mL^−1)
[6] = −20 °C for 30 days, high QC (200 / 300 / 250 μg mL^−1)

| increase of AUC after administration of the SAR extract ([1]; SAR group compared to AR group, rats, oral) | T max [1, 4] | t 1/2 [1, 4] | Structure (SMILES) | glucose consumption of HepG-2 cells [2] | Stability, RE [3, 5] | Stability, RE [3, 6] | C max [1, 4] | relative error (RE) after each stability experiment ([3]; 4 °C 24 h, −20 °C 30 days, freeze–thaw cycles, all QC levels) | Stability, RE ([3]; autosampler at 4 °C for 24 h, low QC (2.0 / 3.0 / 2.5 μg mL^−1)) | Stability, RE ([3]; freeze–thaw cycles, low QC (2.0 / 3.0 / 2.5 μg mL^−1)) | Stability, RE ([3]; freeze–thaw cycles, medium QC (20.0 / 30.0 / 25.0 μg mL^−1)) | Stability, RE ([3]; −20 °C for 30 days, low QC (2.0 / 3.0 / 2.5 μg mL^−1)) | Stability, RE ([3]; −20 °C for 30 days, medium QC (20.0 / 30.0 / 25.0 μg mL^−1)) |
| --- | --- | --- | --- | --- | --- | --- | --- | --- | --- | --- | --- | --- | --- |
| 22.3% | 5.76 ± 0.52 h | 3.01 ± 0.36 h | O=c1c2cc(O)c(O)cc2oc2cc(O)c([C@@H]3O[C@H](CO)[C@@H](O)[C@H](O)[C@H]3O)c(O)c12 [Mangiferin, mangiferin] | improved the glucose consumption | 10.2% | 2.3% | – | – | – | – | – | – | – |
| – | – | – | C[C@H]1CC[C@@]2(OC1)O[C@H]1C[C@H]3[C@@H]4CC[C@@H]5C[C@@H](O[C@@H]6O[C@H](CO)[C@H](O)[C@H](O)[C@H]6O[C@@H]6O[C@H](CO)[C@@H](O)[C@H](O)[C@H]6O)CC[C@]5(C)[C@H]4CC[C@]3(C)[C@H]1[C@@H]2C [Timosaponin AIII, timosaponin AIII] | improved the glucose consumption | 3.8% | 10.6% | 3.67 ± 0.51 ng/mL | ≤ 10.6% | 1.3% | −0.1% | 6.8% | 2.2% | 6.3% |
